Screens as filed in PubChem BioAssay.
An excerpt weighted towards active compounds, which were near 2.3% of everything screened.
TRPC6 activator: activates the mouse TRPC6 cation channel; Q61143; HEK293-TRPC6 membrane potential dye fluorescence; stronger effect = higher value; B-score at 10 µM; 310,000 compounds, 0.13% hits; AID 2550;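 active means B-score of the integrated fluorescence ratio above library mean plus 3 SD, and starting fluorescence ratio within library mean plus 5 SD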;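 further: higher score means more depolarization so channel activation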
TRPC4 act: activators of mouse TRPC4 channel. B-score at 10 µM. 310,000 compounds, 0.49% hits. Q9QUQ5. HEK293 TRPC4beta/mu-opioid, Fluo4 calcium fluorescence; stronger effect = higher value;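 active means B-score above 5 SD of library B-scores, and initial fluorescence ratio not above library mean plus 5 SD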;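 further: positive B-score marks a calcium rise read as TRPC4 activation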
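System – HEK293 cells stably co-expressing mouse TRPC4beta and mu-opioid receptor · Signal – Fluo4 calcium-sensitive dye fluorescence, kinetic, 1 Hz baseline · Benchmarks – buffer (low) and maximal DAMGO (high) · Read-out – B score of integrated fluorescence ratio per well · Incubation – dye loading 45 min room temperature, 110 s kinetic read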
TRPC6 inh: inhibitors of mouse TRPC6 channel. 310,000 compounds, 1.1% hits. HEK293-TRPC6, membrane potential dye, ACh-evoked depolarization; stronger effect = lower value. B-score at 10 µM;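 active means B-score under library mean minus 3 SD, initial fluorescence not abnormally high, positive integrated signal ratio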;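 further: B-score derived from integrated fluorescence ratio over the kinetic read; more negative B-score means stronger inhibition of depolarization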
TRPC4 inh: TRPC4 (mouse) channel inhibition. Q9QUQ5. HEK293 TRPC4beta/mu-opioid, DAMGO-evoked Fluo4 calcium flux; stronger effect = lower value. B-score at 10 µM. 300,000 compounds, 0.39% hits. AID 2247;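 active means B-score over 3 SD under the library average, no early fluorescence shift, positive overall ratio signal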
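Assay system: HEK293 cells with stable TRPC4beta plus mu-opioid receptor expression; Probe or stimulus: DAMGO in two steps, submaximal then maximal; Dosing: single-point compound dosing; Measured by: Fluo4 calcium-dye fluorescence, kinetic read; Read-out basis: B score from integrated Fluo4 fluorescence ratio.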
TRPC4 potent: allosteric potentiators of mouse TRPC4 channel; Q9QUQ5; HEK293 TRPC4beta/mu-opioid, DAMGO EC20, Fluo-4 Ca2+ flux; stronger effect = higher value; B-score at 10 µM; 310,000 compounds, 0.42% hits;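 active means B-score of calcium response area above 5 SD of library B-scores, with initial fluorescence ratio within 5 SD of library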;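 further: B-score of integrated fluorescence ratio over time as area under calcium response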
* hit, by the source's call; i = inactive.

SMILES	TRPC6 activator	TRPC4 act	TRPC6 inh	TRPC4 inh	TRPC4 potent
CCCNC(=O)c1ccc(COc2ccc(CCC)cc2OC)o1	i	i	i	i	i
CCSc1nnc([C@H](Cc2c[nH]c3ccccc23)NC(=O)OC(C)(C)C)o1	i	i	i	i	17*
CCN(CC(=O)NCc1ccco1)S(=O)(=O)c1ccc(OC)cc1	i	i	i	i	i
Cc1cccc2nc3c(nc12)-c1ccccc1C3=O	i	i	i	i	i
COc1ccc2nc(SCCN(C)C)[nH]c2c1	i	113*	i	i	i
Oc1ccc(-c2csc(-c3ccccc3)n2)cc1O	i	i	i	-6*	i
COc1cc(C2NC(=S)NC(C)=C2C(=O)Nc2cc(C)cc(C)c2)ccc1O (stereo unspecified)	i	i	i	i	10*
CC1CN(c2nn3c(=O)c4ccccc4nc3c3ccccc23)CC(C)O1 (stereo unspecified)	i	i	i	i	i
CCN(CC)S(=O)(=O)c1cc(NC(=O)c2cc(-c3ccccn3)nc3ccccc23)ccc1C	i	i	i	i	i
CN(C)C(CNC(=O)c1ccc2ccccc2n1)c1ccccc1 (stereo unspecified)	i	100*	i	i	i
CCN1CNC(=S)N(c2cc(C)ccc2C)C1	i	i	i	i	i
COC(=O)N/N=C/c1cn(Cc2ccc(F)cc2)c2ccccc12	i	i	i	i	i
CCOC(=O)c1c(NC(=O)C(C)Sc2nnc(C)c(=O)[nH]2)sc2c1CCCC2 (stereo unspecified)	i	i	i	-6*	i
CCC(=O)N1CCc2cc(Br)cc(S(=O)(=O)NCCCN(CC)Cc3ccccc3)c21	i	148*	i	i	i
O=[N+]([O-])c1cc(CSC2=NCCN2)ccc1O	i	i	i	i	i
O=C(c1ccccc1)N1CCN(Cc2c[nH]c3ccccc23)CC1	i	i	i	i	i
CCOC(=O)C1Cc2ccccc2CN1 (stereo unspecified)	i	i	i	i	i
CN1CCC(=C2c3ccccc3CCc3sccc32)CC1	i	i	-6.7*	i	i
COCC(C)NC(C(=O)Nc1ccc(Cl)c([N+](=O)[O-])c1)c1ccccc1 (stereo unspecified)	i	i	i	-7*	i
Cc1nc2c(C(=O)NCc3ccco3)cnn2c(C)c1Cc1ccc(F)cc1Cl	i	i	i	i	i
Cc1ccc2oc(C(=O)N(Cc3ccccc3)C3CCS(=O)(=O)C3)c(C)c2c1 (stereo unspecified)	i	43*	i	i	i
C/C(=N\Nc1nc2ccccc2[nH]1)c1ccc(Cl)s1	i	i	i	i	i
COc1ccccc1NS(=O)(=O)c1cc(C(=O)N2CC(C)CC(C)C2)ccc1C (stereo unspecified)	i	i	i	i	i
Cc1[nH]c2ccc(Br)cc2c(=O)c1CN1CCCCC1	i	i	i	i	10*
CCCCN(CC)CCCNC(=S)Nc1ccc2nc3n(c(=O)c2c1)CCCCC3	i	i	i	i	10*
SMILES	TRPC6 activator	TRPC4 act	TRPC6 inh	TRPC4 inh	TRPC4 potent
Cc1cccc2cc(CN(CCCN(C)C)C(=S)NCCc3ccccc3)c(=O)[nH]c12	i	i	i	-6*	i
Cc1[nH]c2nc3ccccc3n2c(=O)c1CCC(C)C	i	i	i	i	i
CC(NC(=O)c1ccco1)C(c1cccs1)N1CCN(c2ccc(F)cc2)CC1 (stereo unspecified)	i	i	i	i	i
Cc1ccc(C2N(c3cccc(Cl)c3)C(=O)C3CCCN32)o1 (stereo unspecified)	i	i	i	i	33*
C#Cc1ccc(CN2CCN(CCc3ccccc3)C(CCO)C2)cc1 (stereo unspecified)	i	43*	i	i	i
CCCn1c(NC(=O)c2ccc(Cl)c(S(=O)(=O)N3CCCC3)c2)nc2ccccc21	i	i	i	-7*	32*
CCSc1nc2ccccc2c(=O)n1CCc1ccc(OC)c(OC)c1	i	i	i	i	i
